The subject of assay [1] is SF-295. Description: Cytotoxicity against human SF295 cells after 72 hrs by MTT assay. Type of assay: functional, cell-based. An outline of the steps:
(§1)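 Human tumour lines were grown in RPMI 1640 with 10% fetal bovine serum and 1% antibiotics at 37 °C under 5% CO2. Plating densities were 0.7 × 10⁵ for HCT-8, 0.6 × 10⁵ for SF-295 and 0.3 × 10⁶ for HL-60. Samples came from a 5 mg/mL DMSO stock and were incubated 72 h. MTT read at 550 nm; growth inhibition relative to […]. Triplicate, two independent experiments.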
For orientation: Formazan colour is commonly taken as a measure of viable cells.

Assay [2] deals with Plasmodium falciparum. Description: Antimalarial activity against Plasmodium falciparum K1 at 50 ug/mL. Type of assay: functional. The essentials:
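Preliminary screen against P. falciparum K1 at two concentrations, printed as 50 and 2.5 (unit unclear). Parasite growth given as percentage reduction versus untreated controls.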

Assay [3] relates to HCT-8. Briefly: Cytotoxicity against human HCT8 cells after 72 hrs by MTT assay. Type of assay: functional, cell-based. The essentials:
as §1

In assay [4] the test system is MDA-MB-435. Briefly: Cytotoxicity against human MDA-MB-435 cells after 72 hrs by MTT assay. Type of assay: functional, cell-based.
In assay [5] the test system is Plasmodium falciparum. Description: Antimalarial activity against Plasmodium falciparum K1. The assay is classed as functional, organism-based. The essentials: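 P. falciparum K1 (multidrug-resistant) cultured with compound at serial dilutions; growth measured as percentage reduction versus untreated controls; IC50 derived by probit analysis. Only compounds active in the preliminary single-concentration screen went on to this step.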

Assay [6] relates to HL-60. Description: Cytotoxicity against human HL60 cells after 72 hrs by MTT assay. Type of assay: functional, cell-based. To be noted: HL-60, 72 h. An outline of the steps:
as §1

The structures appear in SMILES notation. ≈ marks a conversion by molar mass, not a printed value. Some results are limits rather than exact numbers.

Usually IC50 stands for the point on the concentration scale where inhibition reaches its midpoint. As a reminder, the inhibition is the relative decrease from the control value, in per cent. Low values mean a response near the control, high ones a response far below the control. `C=C[C@@](C)(O)CC/C=C(/C)CCC=C(C)C` [NEROLIDIOL]: the IC50 entry in assay [1] (sf-295), in assay [3] (hct-8) and in assay [4] (mda-mb-435) was “Not Active” in each case. For the same molecule, in assay [2], the inhibition at 50 µg/mL was 50%.

`C=C[C@H]1CN2CC[C@H]1C[C@H]2[C@H](O)c1ccnc2ccc(OC)cc12` [QUININE]: in assay [5], the IC50 was found to be 12 nM.

As to `CCN(CC)CCCC(C)Nc1ccnc2cc(Cl)ccc12` (stereo unspecified) [CHLOROQUINE PHOSPHATE], in assay [5], half-maximal inhibition (IC50) required 890 nM.

For the molecule `Oc1ccccc1O` [CATECHOL], the IC50 is 12.9 µg/mL (≈ 117 µM) in assay [1] (Homo sapiens, SF-295, 72 h, read-out: IC50); 80600 nM in assay [5]; 1.08 µg/mL (≈ 9.81 µM) in assay [6]; 13.5 µg/mL (≈ 123 µM) in assay [3] (Homo sapiens, HCT-8, 72 h, read-out: IC50); more than 25 µg/mL in assay [4] (Homo sapiens, MDA-MB-435, 72 h, read-out: IC50).

The values are drawn from ChEMBL document CHEMBL1158370, “New antimalarial and cytotoxic 4-nerolidylcatechol derivatives” (Eur J Med Chem, 2009).
